# Compound activity from PubChem BioAssay.
# Rows were chosen to be rich in hits. Some 1.5% of all compounds tested hit in one or more screens of this group.
# NR2E3 ag-1: agonists of human nuclear receptor NR2E3. GST-NR2E3/biotin-RetCOR TR-FRET, 1536-well. inhibition of corepressor binding, % at 4.78 µM. 320,000 tested, 0.12% active;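 active = percent inhibition above the cutoff of mean plus 3 SD of all tested compounds, set per screening campaign, cut at about 20% in these data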;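 also: 0% = DMSO wells and 100% = biotin wells as full block of FRET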
# Target sequence (Q9Y5X4 whole entry, looked up): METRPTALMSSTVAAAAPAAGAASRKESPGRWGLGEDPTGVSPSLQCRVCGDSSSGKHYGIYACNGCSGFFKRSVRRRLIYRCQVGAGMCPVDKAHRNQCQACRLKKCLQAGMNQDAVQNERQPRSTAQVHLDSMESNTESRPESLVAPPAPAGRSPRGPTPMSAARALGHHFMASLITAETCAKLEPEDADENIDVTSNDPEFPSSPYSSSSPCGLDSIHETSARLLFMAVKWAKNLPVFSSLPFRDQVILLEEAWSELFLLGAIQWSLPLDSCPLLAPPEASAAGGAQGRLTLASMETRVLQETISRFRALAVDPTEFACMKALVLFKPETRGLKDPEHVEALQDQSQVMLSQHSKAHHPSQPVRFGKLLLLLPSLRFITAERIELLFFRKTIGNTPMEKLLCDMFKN
#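 Material – GST-tagged NR2E3 plus biotinylated RetCOR corepressor · Quantity – NR2E3 fusion 1.35 nM · Times – 5 h incubation at 4 °C · Medium – pH 7.5 Tris-based buffer · Technique – TR-FRET, Eu(K)-anti-GST donor, streptavidin-D2 acceptor, ex 340, em 617/671 nm · Benchmarks – high control biotin, low control 0.6% DMSO · Format – 1536-well plates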
# Rev-erbA mod: modulators of human Rev-erb alpha DNA binding; P20393; Rev-erbα–FITC-DNA binding, fluorescence polarization, 90 min; activity, % at 10 µM; 370,000 tested, 0.79% active; AID 1259318;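 active = activity above about 14%, limit read from the data; passing the limit was not always enough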;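 also: 0% = DMSO wells with 35 nM protein and 100% = DMSO wells with 750 nM protein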
# NR2E3 ag-2: human photoreceptor-specific nuclear receptor agonism. Q9Y5X4. CHO-S Gal4-NCOR/VP16-NR2E3 two-hybrid, luciferase. inhibition of corepressor binding, % at 3.98 µM. 360,000 tested, 0.35% active. AID 602229;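 active = inhibition above the mean of all tested compounds plus 3 SD, cut at about 70% in these data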;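 also: 0% = DMSO with NR2E3 transfected cells and 100% = cells lacking NR2E3 construct; higher means lower luciferase signal from less NR2E3 corepressor binding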
# PG9 Ab binder: PG9 antibody binding by small molecule. inhibition, % at 6.7 µM. AID 624416. TR-FRET gp120-PG9 antibody binding. 360,000 tested, 0.43% active; in the data active = inhibition above about 8.5%
# NR1D1 mod conf: Rev-erb alpha (human) modulation, hit confirmation; shares compounds with Rev-erbA mod; Rev-erb alpha FITC-DNA binding, fluorescence polarization, 90 min; activation, % at 25 µM; 3,000 tested, 61% active; AID 1259319;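 active = activation at or above a set limit, or at least 3 SD above the negative control mean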;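 also: 0% = 35 nM protein with DMSO and 100% = 750 nM protein high control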
# RORg DNA counter: affects RORgamma DNA binding in a Rev-erb alpha counter-screen; shares compounds with Rev-erbA mod; IC50, µM; purified RORgamma protein-FITC-DNA binding, fluorescence polarization; 910 tested, 8% active;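 active = Compounds whose fitted half-maximal concentration for disrupting protein-DNA binding is below 10 micromolar; the record names Rev-erb in its text, so the target is in doubt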
# Active calls of the source: *; i = inactive; x = no result given.
SMILES,NR2E3 ag-1,Rev-erbA mod,NR2E3 ag-2,PG9 Ab binder,NR1D1 mod conf,others
Cc1ccc(CNC(=O)Cn2nnc(C(=O)Nc3cccc(C)c3C)c2N)cc1,2.0,-3.0,-43.4,2.8,x,
C=CCOC(=O)N1CCN(C(=O)c2ccc3nc(C)n(C4CCCC4)c3c2)CC1,x,-3.8,x,x,x,
Cc1cc(NC(=O)CSc2nc3cc(C)c(C)cc3cc2C)no1,-0.3,85.4*,-4.5,-2.1,47.8*,RORg DNA counter=>40
O=C(NCc1ccc(F)cc1)C1CCCN(c2nc3ccccc3o2)C1 (stereo not given),x,-6.1,x,x,x,
CN(Cc1ccccc1)Cc1nc2c(c(=O)n(C)c(=O)n2C)n1Cc1ccccc1Cl,0.4,30.7*,-9.7,1.4,49.6*,
Cc1nn(-c2ccc(Cl)cc2)c(=O)c2ccccc12,0.1,4.3,-60.9,-1.3,x,
O=C(CNc1cccc(S(=O)(=O)N2CCCCC2)c1)Nc1ccc(C(F)(F)F)cc1,x,7.4,37.6,-0.7,x,
COC(=O)[C@]12C[C@H](CC(=O)N3CCCC3)C(=O)N(Cc3cccc4ccccc34)C1=C[C@H](COCc1ccccc1)O[C@@H]2C,x,-6.3,x,x,x,
CC(Sc1nn(-c2ccc(F)cc2)c(=S)s1)C(=O)c1c(N)n(C)c(=O)n(C)c1=O (stereo not given),-2.9,22.1*,-19.8,1.5,23.5*,
CC(c1ccc(O)cc1)c1cn(C)c2ccccc12 (stereo not given),x,2.1,x,x,x,
COc1ccc(/C=C2/SC(=O)N(CCC(=O)Nc3ccc(C)cc3)C2=O)cc1OC,5.8,30.3*,x,-1.4,25.3*,
Cc1ccc2cc(C)c(SCC(=O)Nc3ccc(S(=O)(=O)N4CCCC4)cc3)nc2c1,0.2,26.8*,7.5,2.3,19.1*,
Cc1ccc(C)c(Nc2nc3c(S(=O)(=O)c4ccccc4)nnn3c3ccccc23)c1,-1.3,63.3*,-2.0,1.2,32.8*,RORg DNA counter=>40
C=C1C(=O)[C@@]23[C@H](O)C[C@@H]4C(C)(C)CC[C@H](O)[C@]4(C)[C@@H]2C[C@H](O)[C@@H]1[C@H]3O,-0.4,2.8,21.1,1.1,x,
O=C(CSc1nnc(-c2ccccc2NC(=O)c2ccccc2)o1)OC1CCCCC1,0.6,108.4*,9.5,-1.6,16.7,
C#CCNC(=O)C[C@H]1C[C@@]2(C(=O)OC)C(=C[C@H](C(C)(C)C)O[C@@H]2C)N(Cc2cccc3ccccc23)C1=O,x,5.8,x,x,x,
Cc1ccnc(NC(=O)CNC(=O)c2sc3ccccc3c2Cl)c1,8.1,35.2*,-56.0,5.5,6.2,
O=[N+]([O-])c1ccc2c(c1)CCCO[C@]21O[C@H](CCO)C[C@H](O)[C@H]1O,x,-4.0,x,-0.4,x,
O=C(COC(=O)c1cn(-c2ccccc2)nc1-c1ccc(F)cc1)Nc1ncc(Cl)cc1Cl,0.6,5.4,-31.5,-0.4,x,
COC(=O)Cn1c(=NC(=O)c2cc(OC)cc(OC)c2)sc2cc(OC)ccc21,-2.6,31.2*,-22.4,1.8,4.8,
Cc1nc(NCCc2cnc[nH]2)c2oc3ccccc3c2n1,0.8,-1.9,-17.8,-1.0,x,
COc1ccccc1NS(=O)(=O)c1ccc(N/N=C/C=C/c2ccccc2[N+](=O)[O-])c([N+](=O)[O-])c1,-0.4,5.9,3.8,0.8,x,
COc1ccc(C2CC(c3cccs3)=NN2C(=O)CSC2=NCCS2)cc1 (stereo not given),-0.4,14.4*,-58.6,-3.2,2.1,
CCCC1CCC2(CC1)CCC2OC(=O)Nc1cc(C)cc(C)c1 (stereo not given),x,2.3,x,x,x,
CC(=O)c1cc(-c2ccccc2)n(CC(=O)NCc2ccc(Cl)cc2)c1C,x,23.8*,x,x,15.5*,
SMILES,NR2E3 ag-1,Rev-erbA mod,NR2E3 ag-2,PG9 Ab binder,NR1D1 mod conf,others
O=S1(=O)c2ccc(N3CCN(Cc4ccccc4F)CC3)cc2Oc2ccccc2CN1Cc1cn(Cc2ccccc2C(F)(F)F)nn1,x,3.3,x,x,x,
Cc1cc(Br)cn2c(Cc3ccccc3)c(-c3ccc(Cl)cc3)nc12,x,25.4*,5.1,1.0,12.4*,
Cc1cc(NC(=O)CSc2nc(-c3ccccc3Cl)nc3c2c(=O)n(C)c(=O)n3C)no1,2.1,28.0*,0.3,1.3,6.8,
COc1ccc(CN2C/C(=C/c3ccc(C)cc3)N3C(=O)C[C@@H](c4ccccc4)N=C23)c(OC)c1,x,2.3,x,x,x,
Cc1ccc(NC(=O)c2cc(C)n(-c3cccc(C)c3)c2C)cc1,-1.3,2.8,18.0,-0.4,x,
O=C(Cc1ccc(Cl)c(Cl)c1)Nc1ccc(S(=O)(=O)Nc2ccon2)cc1,x,-4.0,x,x,x,
CC(C)CNS(=O)(=O)/C=C/c1ccc(F)cc1CNC(=O)OC(C)(C)C,x,-1.6,x,x,x,
COC(=O)c1ccccc1NC(=O)c1cc2ncc(Br)cn2n1,-2.0,23.1*,-4.8,0.4,2.1,
CCc1nnc(NC(=O)C2CCN(c3ncnc4sc(C)c(C)c34)CC2)s1,4.0,35.1*,5.8,-0.7,5.8,
COc1ccc(CSc2nnc(SCC(=O)Nc3ccccc3-c3ccccc3)s2)cc1,x,-4.3,x,x,x,
COC(=O)[C@@]12CCCCN1[C@H](c1ccc(-c3cc(C(C)=O)cs3)c(OC)c1)[C@H]1C(=O)N(C)C(=O)[C@H]12,-1.0,40.7*,-12.1,-3.4,34.4*,
Cc1cccc(C(=O)Nc2c(-c3ccc(C(F)(F)F)cc3)nc3ncccn23)c1,x,0.2,x,x,x,
O=C(/C=C1\OCc2ccccc21)c1ccccc1,x,13.4*,x,0.8,-3.7,
CC(=O)Nc1ccc(-c2nnc(SCC(=O)Nc3ccc4c(c3)oc3ccccc34)n2C)cc1,2.3,-0.9,-15.2,1.2,x,
O=C(CNS(=O)(=O)c1cccc(Cl)c1)Nc1ccc(-c2nc3ccccc3s2)cc1,-3.8,-5.1,-141.2,-1.6,x,
CCCCN1C(=O)/C(=C2/Sc3ccccc3N2C)S/C1=N\c1ncn[nH]1,-0.7,71.7*,-3.0,-2.4,0.9,
CSc1ccccc1-c1nnc(-c2ccc(Cl)c(Cl)c2)o1,1.9,46.6*,-25.4,0.2,51.0*,RORg DNA counter=>40
CCOc1cc2[nH]c(=S)n(CCC(=O)NCc3ccco3)c(=O)c2cc1OCC,-0.4,27.3*,3.5,1.6,-0.7,
Cc1ccc2nc(-c3ccc(NC(=O)CSc4nnc(-c5cccc(Cl)c5)n4Cc4ccco4)cc3)sc2c1,x,-2.5,x,x,x,
CC12CCC(=O)N1C(C(=O)Nc1cc(C(F)(F)F)ccc1N1CCCCC1)CS2 (stereo not given),-0.2,15.4*,20.4,1.6,13.8,
COc1cc(-c2nc3sc(C)c(C)c3c(=O)o2)cc(OC)c1OC,-0.5,31.3*,14.1,0.9,17.6,
O=C(Nc1ccccc1)c1ccc(N2CCN(c3ccccc3)CC2)c(S(=O)(=O)N2CCOCC2)c1,0.6,60.7*,-8.0,-1.7,29.5*,
CCOc1ccc(NC(=O)c2sc3nc(N4CCOCC4)c4c(c3c2N)CC(C)(C)OC4)cc1,1.1,33.4*,3.5,0.1,13.9,
